Assay [1] deals with Nucleic Acid. Nature of the assay: Destabilization of HIV1 [32P]-labeled SL3 RNA-NCp complex assessed as displacement of NCp from SL3 RNA after 1 hr by electrophoretic gel mobility shift assay. It is filed as nucleic-acid assay, Human immunodeficiency virus 1. The settings on record: for Ki: read-out: Ki(app). In outline:
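Gel shift assay. Ligand is then added at rising concentrations for another 1 h. Samples are run on a 6% native gel at 4 °C. IC50 comes from a Hill fit of bound-RNA counts. Ki = IC50/(1+[PT]/KD). SD is from at least three experiments.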

Assay [2] has as its target Nucleic Acid. As to the kind of experiment: Binding affinity to HIV 1 fluorescein-labeled SL3 RNA by fluorescence spectrometry. It is filed as nucleic-acid assay, Human immunodeficiency virus 1. The settings on record: for Kd: read-out: Kd(app); for Activity: Human immunodeficiency virus 1. In outline: (§1)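 Fluorescence titration of 5′-fluorescein-labeled RNA (25 nM) in 10 mM Tris-HCl pH 7.4, 25 mM NaCl at 25 °C. Ligand is added stepwise until the signal plateaus, with 3–5 min equilibration per addition. Excitation is 490 nm; emission at 517 nm is used. Fraction bound is fit to a 1:1 model, or a 2:1 cooperative model for one ligand, to give apparent KD. Fluorescein-only and DMSO controls are run. SD is from at least three measurements.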

The target in assay [3] is Nucleic Acid. Nature of the assay: Binding affinity to double stranded RNA by fluorescence spectrometry. The settings on record: for Kd: read-out: Kd(app). It is filed as nucleic-acid assay. A digest of the protocol: as §1
For assay [4], the target named is Nucleic Acid. Nature of the assay: Binding affinity to single stranded RNA by fluorescence spectrometry. It counts as nucleic-acid assay. To be noted: for Kd: read-out: Kd(app). A digest of the protocol:
as §1

In assay [5] the test system is Nucleic Acid. Nature of the assay: Selectivity ratio of Kd for double stranded RNA to Kd for HIV 1 SL3 RNA. It counts as nucleic-acid assay.
Assay [6] deals with Nucleic Acid. As to the kind of experiment: Selectivity ratio of Kd for single stranded RNA to Kd for HIV 1 SL3 RNA. It is filed as nucleic-acid assay.
Assay [7] addresses Nucleic Acid. Nature of the assay: Binding affinity to HIV 1 SL3 RNA by ITC analysis. It counts as nucleic-acid assay, Human immunodeficiency virus 1. To be noted: read-out: Kd(app). A digest of the protocol:
(§2)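 Isothermal titration calorimetry at 25 °C. Ligand at 1 mM is injected in 10 μL aliquots into 20 μM RNA. Both are in 10 mM sodium phosphate pH 7.4 with 10% DMSO. Injections last 24 s and are spaced 240 s apart. Heats are corrected with ligand-into-buffer controls. KD values come from a sequential two-site binding fit to heat versus ligand:RNA molar ratio. SD is from two measurements.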
In general terms: In ITC the heat of successive injections is recorded.

Assay [8] concerns the target Nucleic Acid. As to the kind of experiment: Binding affinity to HIV 1 SL3 RNA assessed as second binding dissociation constant by ITC analysis. It counts as nucleic-acid assay, Human immunodeficiency virus 1. The settings on record: read-out: Kd(app). In outline: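 ITC at 25 °C: ligand (1 mM) in 10 mM sodium phosphate pH 7.4 with 10% DMSO injected in 10 μL aliquots into 20 μM SL3 RNA in the same buffer. Injections lasted 24 s at 240 s spacing. Heats of ligand-into-buffer titrations were subtracted. Heat versus ligand:RNA molar ratio was fit to a sequential two-site model, with the second KD taken from the second site. Two measurements.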

Assay [9] relates to Nucleic Acid. Nature of the assay: Inhibition of HIV1 [32P]-labeled SL3 RNA interaction with NCp at 1mM after 1 hr by electrophoretic gel mobility shift assay. The settings on record: Human immunodeficiency virus 1. It counts as nucleic-acid assay. A digest of the protocol: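 Screen for single-point inhibition. Ligand is added at a final 1 mM to a preformed NCp7–SL3 RNA complex and incubated 1 h. Bound and free RNA are then resolved by gel mobility shift assay.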

For assay [10], the target named is Nucleic Acid. Nature of the assay: Binding affinity to double stranded RNA by ITC analysis. It is filed as nucleic-acid assay. To be noted: read-out: Kd(app). In outline:
as §2

For assay [11], the target named is Nucleic Acid. Nature of the assay: Binding affinity to single stranded RNA by ITC analysis. To be noted: read-out: Kd(app). It counts as nucleic-acid assay. In outline:
as §2

Assay [12] deals with Nucleic Acid. As to the kind of experiment: Binding affinity to double stranded RNA assessed as second binding dissociation constant by ITC analysis. It is filed as nucleic-acid assay. To be noted: read-out: Kd(app). A digest of the protocol: as §2
Assay [13] deals with Nucleic Acid. Nature of the assay: Binding affinity to single stranded RNA assessed as second binding dissociation constant by ITC analysis. It is filed as nucleic-acid assay. To be noted: read-out: Kd(app). A digest of the protocol: as §2

The source made the active and inactive calls. The rule behind the calls is not given here.

For orientation: IC50 means the point on the concentration scale where inhibition reaches its midpoint. Regarding `O=C1c2ccccc2C(=O)c2c(NCCO)ccc(NCCO)c21`, the IC50 in assay [1] was found to be 700 µM. Besides, the Ki in assay [1] is 200 µM. For the same compound, the values for the Kd in assay [2], in assay [3] and in assay [4] were 1.1 µM, 3.2 µM and 2.2 µM, respectively.
In the case of `O=C(Cc1ccccc1)Nc1ccc(N2CCCC2)cc1`, the outcome in assay [2] was inactive.
`O=[N+]([O-])c1ccc(SCCO)c2ncccc12`: the Kd is 90 µM in assay [2], above 1110 µM in assay [3] and above 604 µM in assay [4]. In addition, the Selectivity ratio in assay [5] is above 12; in assay [6], above 7.
With `N=C1NC(=O)/C(=C\c2ccc3ccccc3c2)S1`, the Kd in assay [2] was determined as 11 µM; in assay [3] it was 11.2 µM; in [4], 8.9 µM.
Turning to `Nc1c(S(=O)(=O)O)cc(Nc2ccc(S(N)(=O)=O)cc2)c2c1C(=O)c1ccccc1C2=O`, the Kd in assay [7] is 11 µM. Besides, in assay [1], the IC50 came out at 70 µM and the Ki was 20 µM. Further, the Kd in assay [8] worked out at 11000 µM.
On to `O=C(C[n+]1cccc(C(=O)N/N=C/c2ccc(Br)cc2)c1)c1ccccc1`, for which the result in assay [2] was inactive.
On to `O=C1NC(=S)N/C1=C/c1ccc2ccccc2c1`, for which the Kd in assay [2] came to 13.2 µM; in assay [3], 12 µM; in [4], 7.5 µM.
For `Nc1c(S(=O)(=O)O)cc(Nc2cccc(S(N)(=O)=O)c2)c2c1C(=O)c1ccccc1C2=O`, in assay [9], the inhibition result was “Active”.
In the case of `CNC(=O)c1cc2c(=O)n3cccc(C)c3nc2n(CCCO)c1=N`, the Kd in assay [2] worked out at 3.5 µM; in assay [3] it was 8.2 µM; in assay [4], 9.5 µM.
For the compound `CN1CCN(CCCN2c3ccccc3Sc3ccc(C(F)(F)F)cc32)CC1` [TRIFLUOPERAZINE], the Kd in assay [2] is 1.7 µM; in [3], 2.19 µM; in [4] it was 2 µM.
On to `Nc1ccccc1NCCOc1ccccc1`, for which the Kd in assay [2] is 51 µM. The outcome in assay [3] and in assay [4] was Active.
For `COc1ccc(NCc2ccc([N+](=O)[O-])s2)cc1OC`, the Kd is 11.1 µM in assay [2], 8.4 µM in assay [3] and 14 µM in assay [4].
On to `Cc1cccn2c(=O)c3cc(C(=O)NCCN4CCOCC4)c(=N)n(Cc4cccnc4)c3nc12`, for which the Kd in assay [2] turned out to be 5 µM; in assay [3], 8.3 µM; in assay [4] it was 11.8 µM.
`CC1CCN(c2ccc(N)cc2)CC1`: the Kd in assay [2] came out at 44 µM. The result in [3] and in [4] was Active.
`O=C1Oc2ccccc2C(=O)/C1=C/N1C(=O)N/C(=C\c2ccccc2O)C1=O`: in [1], the IC50 was 340 µM and the Ki is 110 µM. Further, the inhibition result in [9] is “Active”.
`Cc1cccn2c(=O)c3cc(C(=O)N4CCN(C)CC4)c(=N)n(CC4CCCO4)c3nc12` (centres undefined): the Kd in [7] was 14.5 µM; in assay [10], 189 µM; in [11], 280 µM; in assay [12], 2400 µM; in assay [13] it was 12000 µM; in assay [2], 10 µM. Moreover, the Selectivity ratio in [5] worked out at 13; in assay [6], 19.
As for `O=C1NC(=S)NC(=O)C1=Cc1cn(-c2ccccc2)nc1-c1cc2c(ccc3ccccc32)oc1=O`, in assay [7], the Kd is 68 µM. In addition, in [1], the half-maximal inhibitory concentration (IC50) amounted to 123 µM and the Ki came out at 40 µM. Also, the Kd in [8] worked out at 488 µM.
Turning to `Cc1cccn2c(=O)c3cc(C(=O)NC(C)c4ccccc4)c(=N)n(CCOCCO)c3nc12` (centres undefined), the figures for the Kd in assay [2], in [3] and in [4] were 4.5 µM, 5.1 µM and 4.1 µM, respectively.
Consider `O=C(NN=Cc1ccc(Br)cc1)c1cc[n+](Cc2ccccc2)cc1`, for which the Kd in assay [2] is 33 µM. Moreover, the result in [3] and in assay [4] was Active.
Consider `O=C(NC(=S)Nc1ccc(N2CCCC2)cc1)c1ccccc1[N+](=O)[O-]`, for which the result in [2] was inactive.
Turning to `COc1ccc(N/C(S)=N/CCCn2ccnc2)cc1`, the outcome in assay [2] was inactive.

The values are drawn from ChEMBL document CHEMBL2163322, “Identification of small molecule inhibitors of the HIV-1 nucleocapsid-stem-loop 3 RNA complex” (J Med Chem, 2012).
